Source: ChEMBL document CHEMBL1152506, “Characterization and synthetic application of a novel beta1,3-galactosyltransferase from Escherichia coli O55:H7” (Bioorg Med Chem, 2009)
Calls of active or inactive are those of the source. The calls are words filed in the database; no cut-off is given here.

How the values were obtained:
[1] = biological target: T1, Putative glycosyltransferase (Escherichia coli O55:H7) (UniProt B1B4J9); assay: Activity of Escherichia coli O55:H7 glycosyltransferase WbgO relative to GlcNAc
T1 sequence (whole entry): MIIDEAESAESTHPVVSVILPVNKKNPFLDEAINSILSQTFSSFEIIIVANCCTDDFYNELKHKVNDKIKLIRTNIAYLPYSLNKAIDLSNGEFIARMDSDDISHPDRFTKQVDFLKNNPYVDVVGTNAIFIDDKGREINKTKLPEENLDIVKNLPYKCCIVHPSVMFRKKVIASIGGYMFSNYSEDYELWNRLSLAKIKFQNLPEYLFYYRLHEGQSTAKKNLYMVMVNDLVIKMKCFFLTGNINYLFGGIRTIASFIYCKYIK
Procedure, shortened: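 GST-fused WbgO made in E. coli BL21(DE3) and purified on glutathione resin. Assayed in 50 µL of 50 mM HEPES pH 7.0 with 5 mM MnCl2, 0.3 mM UDP-Gal plus UDP-[6-3H]Gal (10,000 cpm), 2 mM acceptor and 4 µg enzyme, 37 °C for 1 h. Control omitted the acceptor. Incorporated 3H was read by liquid scintillation counting and expressed relative to GlcNAc.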

[2] = biological target: T1, Putative glycosyltransferase (Escherichia coli O55:H7); assay: Activity of Escherichia coli O55:H7 glycosyltransferase WbgO
Procedure, shortened: (§1)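 Apparent kinetics for purified GST-WbgO, using the radioactive UDP-[6-3H]Gal transfer assay with scintillation counting. The acceptor (GlcNAc, GalNAc or lacto-N-triose) was varied at 0.1, 0.2, 0.5, 1 and 2 mM with UDP-Gal fixed at 1 mM. UDP-Gal was varied at 0.1–2 mM with 20 mM GlcNAc. Base buffer was HEPES pH 7.0 with 5 mM MnCl2.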

[3] = substrate: CC(=O)N[C@H]1[C@H](O[C@H]2[C@@H](O)[C@@H](CO)O[C@@H](O[C@H]3[C@H](O)[C@@H](O)[C@H](O)O[C@@H]3CO)[C@@H]2O)O[C@H](CO)[C@@H](O)[C@@H]1O[C@@H]1O[C@H](CO)[C@H](O)[C@H](O)[C@H]1O; assay: (§2) Ratio of Kcat to Km for Escherichia coli O55:H7 glycosyltransferase WbgO by Lineweaver-Burke analysis; procedure, shortened: as §1
[4] = substrate: CC(=O)N[C@@H]1[C@@H](O)[C@@H](O)[C@@H](CO)O[C@H]1O; assay: as §2; procedure, shortened: as §1
[5] = substrate: CC(=O)N[C@@H]1[C@@H](O)[C@H](O)[C@@H](CO)O[C@H]1O; assay: as §2; procedure, shortened: as §1
[6] = substrate: CC(=O)N[C@H]1[C@H](O[C@H]2[C@@H](O)[C@@H](CO)O[C@@H](O[C@H]3[C@H](O)[C@@H](O)[C@H](O)O[C@@H]3CO)[C@@H]2O)O[C@H](CO)[C@@H](O)[C@@H]1O[C@@H]1O[C@H](CO)[C@H](O)[C@H](O)[C@H]1O; assay: (§3) Activity of Escherichia coli O55:H7 glycosyltransferase WbgO by Lineweaver-Burke analysis; procedure, shortened: as §1
[7] = substrate: CC(=O)N[C@@H]1[C@@H](O)[C@@H](O)[C@@H](CO)O[C@H]1O; assay: as §3; procedure, shortened: as §1
[8] = substrate: CC(=O)N[C@@H]1[C@@H](O)[C@H](O)[C@@H](CO)O[C@H]1O; assay: as §3; procedure, shortened: as §1

CC(=O)N[C@H]1[C@H](O[C@H]2[C@@H](O)[C@@H](CO)O[C@@H](O[C@H]3[C@H](O)[C@@H](O)[C@H](O)O[C@@H]3CO)[C@@H]2O)O[C@H](CO)[C@H](O)[C@@H]1O
Activity [1]: 16%

CC(=O)N[C@@H]1[C@@H](O)[C@@H](O)[C@@H](CO)O[C@H]1O
Activity [2]: Active
Activity [1]: 43%

CC(=O)N[C@H]1[C@H](Oc2ccc([N+](=O)[O-])cc2)O[C@H](CO)[C@@H](O)[C@@H]1O
Activity [1]: 73%

CC(=O)N[C@@H]1[C@@H](O)[C@H](O)[C@@H](CO)O[C@H]1O
Activity [2]: Active
Activity [1]: 100%

B1: Putative glycosyltransferase (Escherichia coli O55:H7), B1B4J9 (protein)
chain: T1 sequence (whole entry)
kcat/Km [3]: 278 M⁻¹ s⁻¹
kcat/Km [4]: 87.2 M⁻¹ s⁻¹
kcat/Km [5]: 132 M⁻¹ s⁻¹
Km [6]: 55 µM
Vmax [6]: 176 pmol/min
kcat [6]: 0.0417 s⁻¹
Km [7]: 327 µM
Vmax [7]: 120 pmol/min
kcat [7]: 0.0285 s⁻¹
Km [8]: 323 µM
Vmax [8]: 179 pmol/min
kcat [8]: 0.0425 s⁻¹
